A short description of assay [1]: Her2 expression decrease, cell viability multiplex – SKBR3 breast tumor cells, AlphaScreen, ATP viability, primary screen (AID 461).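 For Her2 level: lower value means less Her2 protein in the cells.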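 For viability: percent of carrier control wells set as 100% viability.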 The conditions noted are these: SKBR3 Her2 protein level, 18-24 h, measured here: SKBR3 viability, ATP luminescence, at 10 µM. (In Alpha technology, singlet oxygen from a donor bead excites a nearby acceptor bead.)
In assay [2] the target is Receptor tyrosine-protein kinase erbB-2 (Homo sapiens) (UniProt P04626). Described as above. The conditions noted are these: 18-24 h, at 10 µM, stronger effect = lower value.
Chain of Receptor tyrosine-protein kinase erbB-2 (Homo sapiens) (P04626 whole entry, looked up): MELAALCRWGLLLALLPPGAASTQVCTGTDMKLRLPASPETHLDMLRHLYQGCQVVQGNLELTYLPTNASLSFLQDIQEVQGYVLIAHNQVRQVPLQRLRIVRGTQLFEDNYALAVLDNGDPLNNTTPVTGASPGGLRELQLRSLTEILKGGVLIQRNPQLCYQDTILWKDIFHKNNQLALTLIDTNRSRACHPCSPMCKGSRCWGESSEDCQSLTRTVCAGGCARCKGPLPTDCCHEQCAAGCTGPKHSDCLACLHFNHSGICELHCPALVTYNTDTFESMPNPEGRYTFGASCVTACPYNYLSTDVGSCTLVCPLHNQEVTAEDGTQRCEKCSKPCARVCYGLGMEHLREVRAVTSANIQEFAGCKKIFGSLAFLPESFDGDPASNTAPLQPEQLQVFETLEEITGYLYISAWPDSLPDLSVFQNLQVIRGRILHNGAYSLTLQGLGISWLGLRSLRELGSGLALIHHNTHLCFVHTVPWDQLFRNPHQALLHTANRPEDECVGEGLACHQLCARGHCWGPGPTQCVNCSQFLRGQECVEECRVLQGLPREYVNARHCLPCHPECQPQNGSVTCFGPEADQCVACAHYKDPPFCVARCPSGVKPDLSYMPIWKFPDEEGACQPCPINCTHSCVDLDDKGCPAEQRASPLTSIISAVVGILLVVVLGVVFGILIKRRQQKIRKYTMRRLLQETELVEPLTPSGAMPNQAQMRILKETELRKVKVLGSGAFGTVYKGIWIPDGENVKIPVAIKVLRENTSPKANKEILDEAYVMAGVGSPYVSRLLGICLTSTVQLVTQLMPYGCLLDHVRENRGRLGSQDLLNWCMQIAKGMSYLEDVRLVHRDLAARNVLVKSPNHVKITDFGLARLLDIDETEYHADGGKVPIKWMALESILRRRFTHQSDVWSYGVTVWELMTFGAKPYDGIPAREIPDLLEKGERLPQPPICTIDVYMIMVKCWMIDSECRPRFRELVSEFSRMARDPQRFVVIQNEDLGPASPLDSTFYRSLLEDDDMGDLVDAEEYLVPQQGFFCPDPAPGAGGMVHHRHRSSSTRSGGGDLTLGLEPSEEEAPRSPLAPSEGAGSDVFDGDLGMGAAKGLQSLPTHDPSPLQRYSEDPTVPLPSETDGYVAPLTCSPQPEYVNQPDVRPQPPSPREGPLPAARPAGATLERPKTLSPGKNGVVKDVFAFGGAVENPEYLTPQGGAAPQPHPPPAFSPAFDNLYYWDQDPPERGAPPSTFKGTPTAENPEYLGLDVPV
Assay [3] is described as follows: reduced viability of SK-BR-3 breast cancer cells – cell-based, 24 h, human, pilot screen (AID 572;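 active = viability at or below 10% of carrier control in both of two separate runs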;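 note: compound exposure lasted between 18 and 24 h rather than exactly 24 h; 100% = carrier-treated control wells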). The conditions noted are these: SK-BR-3 viability, CellTiter-Glo luminescence, at 10 µM, stronger effect = lower value.
Assay [4] can be described thus: HUVEC growth inhibition – cell-based, human, primary screen (AID 575;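 active = viability at or below 30% in both replicate assays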;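 note: 100% = median of untreated cell wells with 0.1% DMSO on each plate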). The conditions noted are these: HUVEC proliferation, CellTiter-Glo luminescence, 72 h; at 10 µM; stronger effect = lower value. The procedure, abridged: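 Test system: primary human umbilical vein endothelial cells; medium: endothelial basal medium with 2% FBS plus growth supplements; dosing: 10 µM compound only; times: 72 h treatment at 37 °C; signal: CTG luminescence; read-out: % viability relative to median vehicle-well signal on each plate; control set: vehicle and MePR control wells; plate: 384-well, collagen-coated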

Assay [5] in a line: H69AR cell proliferation blockers – human, duplicate replicates, primary screen (AID 580;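 active = viability at or under a set limit in both replicates, limit being median viability minus 3 SD, cut at about 48% in these data, passing the limit was not always enough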;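 note: 100% = mean luminescence of untreated wells and 0% = no signal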). The conditions noted are these: H69AR lung tumor cells viability, ATP luminescence, 72 h; at 10 µM; stronger effect = lower value.
The nature of assay [6]: MRP1 drug-resistance reversers in H69AR cells – cell-based, doxorubicin co-treatment, pilot screen (AID 601;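 active = viability loss from added drug above about 55%, and viability with drug at most 40%, in both replicates, limit read from the data, passing the limit was not always enough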). The conditions noted are these: CellTiter-Glo, 72 h, at 10 µM; for differential viability (reversal): stronger effect = higher value.
The nature of assay [7]: yeast transport mutant growth inhibition pilot in 384-well plates, post-Golgi transport modulator project (AID 636; in the data active = inhibition above about 31%). The conditions noted are these: absorbance 615 nm, about 18 h, stronger effect = higher value.
Assay [8] can be described thus: growth suppression of yeast trafficking mutant, preliminary HTS, modulators of trafficking downstream of Golgi apparatus project, 1536-format plate, OD 615 nm (AID 637; in the data active = inhibition above about 30%). The conditions noted are these: yeast transport mutant growth, absorbance 615 nm, 18 h; stronger effect = higher value.
[9] abbreviates: H69AR cells + 2 uM doxorubicin, measured here: viability with 2 uM doxorubicin, stronger effect = lower value.
[10] abbreviates: H69AR cells, compound alone cytotoxicity.

Structures are written as SMILES. Calls of active or inactive are those of the source.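 Rule for the calls, unless noted: active = Her2 level under about 52% in both replicate screens, with viability over 70% of control (limit read from the data); inconclusive = Her2 under the limit in one screen only, or viability under 70%; inactive = Her2 level above the set limit.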

What is called viability is a read-out of living cells in per cent, often relative to untreated cells. A word on the inhibition: it is the relative decrease from the control value, in per cent. For `COc1ccc(Cn2c(=O)[nH]c3cc(C(=O)NCCCN4CCCC4)ccc3c2=O)cc1`, the viability in assay [1] is 106%; in assay [3] it was 106% (inactive); in assay [4], 103% (inactive); in assay [5], 92.3% (inactive); in assay [6] (setting [9]) it was 85.6%; in assay [6] (setting [10]), 92.3%. Moreover, the Her2 level in assay [2] was 94% (inactive). Moreover, the differential viability (reversal) in assay [6] (H69AR cells + 2 uM doxorubicin) was 6.71% (inactive). Further, the values for the inhibition in assay [7] and in assay [8] were -7.03% (inactive) and 4.33% (inactive), respectively.
In the case of `O=C(c1ncc[nH]1)c1ccccc1C(=O)N1CCOCC1`, the viability in assay [1] was 118%; in assay [3], 118% (inactive); in assay [4] it was 100% (inactive); in assay [5], 90.3% (inactive); in assay [6] (setting [9]), 87.3%; in assay [6] (setting [10]) it was 90.3%. The Her2 level in assay [2] is 112% (inactive). Further, the differential viability (reversal) in assay [6] (H69AR cells + 2 uM doxorubicin) was 3.04% (inactive). Also, the inhibition was -5.21% (inactive) in assay [7] and 1.75% (inactive) in assay [8].
With `O=S(=O)(c1ccc(OCC(O)CN2CCc3ccccc3C2)cc1)N1CCOCC1` (stereo not given), the viability in assay [1] was 89%; in assay [3], 89% (inactive); in assay [4] it was 98.2% (inactive); in assay [5] it was 87.6% (inactive); in assay [6] (setting [9]) it was 84.6%; in assay [6] (setting [10]), 87.6%. Further, the Her2 level in assay [2] is 83.5% (inactive). Besides, in assay [6] (H69AR cells + 2 uM doxorubicin), the differential viability (reversal) was 2.98% (inactive). Also, the inhibition was -1.71% (inactive) in assay [7] and -2.73% (inactive) in assay [8].
Take `C(#Cc1ccccc1)Cn1nnc2ccccc21`: the viability was 80.5% in assay [1]; 80.5% (inactive) in assay [3]; 99% (inactive) in assay [4]; 83.1% (inactive) in assay [5]; 75.6% in assay [6] (setting [9]); 83.1% in assay [6] (setting [10]). Besides, the Her2 level in assay [2] is 86.5% (inactive). Also, the differential viability (reversal) in assay [6] (H69AR cells + 2 uM doxorubicin) is 7.46% (inactive). Further, the inhibition in assay [7] is 0.9% (inactive); in assay [8] it was 4.33% (inactive).
On to `CCOC(=O)c1sc(NC(=O)COC(=O)Cn2cnc3ccccc32)c(C(=O)OCC)c1C`, for which the viability in assay [1] is 96%; in assay [3], 96% (inactive); in assay [4] it was 68.4% (inactive); in assay [5], 71.2% (inactive); in assay [6] (setting [9]), 79.6%; in assay [6] (setting [10]) it was 71.2%. For the same compound, the Her2 level in assay [2] is 78% (inactive). Besides, the differential viability (reversal) in assay [6] (H69AR cells + 2 uM doxorubicin) is -8.35% (inactive). For the same compound, the inhibition in assay [7] is -0.26% (inactive); in assay [8], -4.44% (inactive).
`CS(=O)(=O)NCc1nnc(SCC(=O)NC2CCCCC2)n1-c1ccc(F)cc1`: the viability in assay [1] is 98.5%; in assay [3], 98.5% (inactive); in assay [4], 102% (inactive); in assay [5], 97.6% (inactive); in assay [6] (setting [9]) it was 88.4%; in assay [6] (setting [10]), 97.6%. In addition, the Her2 level in assay [2] was 100% (inactive). The differential viability (reversal) in assay [6] (H69AR cells + 2 uM doxorubicin) was 9.24% (inactive). The inhibition in assay [7] is -6.18% (inactive); in assay [8] it was 12.3% (inactive).
Take `O=C(COC(=O)Cc1cccc(C(F)(F)F)c1)NCC1CCCO1` (stereo not given): the viability was 94% in assay [1]; 94% (inactive) in assay [3]; 96.5% (inactive) in assay [4]; 96.4% (inactive) in assay [5]; 73.5% in assay [6] (setting [9]); 96.4% in assay [6] (setting [10]). Also, the Her2 level in assay [2] was 98.5% (inactive). Further, the differential viability (reversal) in assay [6] (H69AR cells + 2 uM doxorubicin) is 22.8% (inactive). Also, the inhibition is -5.13% (inactive) in assay [7] and -4.36% (inactive) in assay [8].
Regarding `O=C(C1CCCO1)N1CCc2ccccc21` (stereo not given), the viability was 85% in assay [1]; 85% (inactive) in assay [3]; 94% (inactive) in assay [4]; 92.4% (inactive) in assay [5]; 97.8% in assay [6] (setting [9]); 92.4% in assay [6] (setting [10]). Besides, the Her2 level in assay [2] is 92.5% (inactive). Also, in assay [6] (H69AR cells + 2 uM doxorubicin), the differential viability (reversal) is -5.42% (inactive). The inhibition in assay [7] was -4.8% (inactive); in assay [8], -0.32% (inactive).
Turning to `Cc1c(/C(O)=C2/C(=O)C(=O)N(CCN3CCOCC3)C2c2cccs2)cnn1-c1ccccc1` (stereo not given), the viability in assay [1] is 88%; in assay [3] it was 88% (inactive); in assay [4], 116% (inactive); in assay [5], 96.2% (inactive); in assay [6] (setting [9]), 95%; in assay [6] (setting [10]), 96.2%. The Her2 level in assay [2] was 114% (inactive). In addition, in assay [6] (H69AR cells + 2 uM doxorubicin), the differential viability (reversal) is 1.22% (inactive). In addition, the results for the inhibition in assay [7] and in assay [8] were -0.79% (inactive) and 0.16% (inactive), respectively.
Regarding `O=C(c1cccc(C(=O)N2CCN(c3ccc(F)cc3)CC2)c1)N1CCN(c2ccc(F)cc2)CC1`, the viability is 110% in assay [1]; 110% (inactive) in assay [3]; 74% (inactive) in assay [4]; 73.4% (inactive) in assay [5]; 49.4% in assay [6] (setting [9]); 73.4% in assay [6] (setting [10]). The Her2 level in assay [2] was 102% (inactive). Also, in assay [6] (H69AR cells + 2 uM doxorubicin), the differential viability (reversal) is 24% (inactive). Also, the figures for the inhibition in assay [7] and in assay [8] were 3.51% (inactive) and 2.95% (inactive), respectively.
In the case of `CC(C)=CCSc1nnc(CCNC(=O)OC(C)(C)C)o1`, the viability in assay [1] is 96%; in assay [3] it was 96% (inactive); in assay [4], 87.2% (inactive); in assay [5], 96.6% (inactive); in assay [6] (setting [9]) it was 79.3%; in assay [6] (setting [10]), 96.6%. Further, in assay [2], the Her2 level was 85.5% (inactive). Further, the differential viability (reversal) in assay [6] (H69AR cells + 2 uM doxorubicin) was 17.2% (inactive). In addition, the values for the inhibition in assay [7] and in assay [8] were -4.8% (inactive) and 16.6% (inactive), respectively.
For `CC(=O)c1cccc(NC(=O)NCc2ccccn2)c1`, the viability in assay [1] is 91%; in assay [3], 91% (inactive); in assay [4], 92% (inactive); in assay [5], 97.6% (inactive); in assay [6] (setting [9]) it was 91.5%; in assay [6] (setting [10]), 97.6%. The Her2 level in assay [2] is 87% (inactive). The differential viability (reversal) in assay [6] (H69AR cells + 2 uM doxorubicin) was 6.09% (inactive). Besides, the inhibition in assay [7] is -4.47% (inactive); in assay [8], -4.17% (inactive).
`N#Cc1cnn(Cc2ccc(Cl)cc2)c1N`: the viability in assay [1] is 92%; in assay [3], 92% (inactive); in assay [4] it was 92.7% (inactive); in assay [5] it was 95.4% (inactive); in assay [6] (setting [9]), 84.9%; in assay [6] (setting [10]), 95.4%. The Her2 level in assay [2] was 97.5% (inactive). The differential viability (reversal) in assay [6] (H69AR cells + 2 uM doxorubicin) was 10.4% (inactive). Moreover, the figures for the inhibition in assay [7] and in assay [8] were -7.03% (inactive) and -7.21% (inactive), respectively.
Consider `CC(C)COc1ccc(C(=O)OCCN2CCOCC2)cc1`, for which the viability in assay [1] is 98.5%; in assay [3], 98.5% (inactive); in assay [4], 118% (inactive); in assay [5] it was 98.2% (inactive); in assay [6] (setting [9]), 95.3%; in assay [6] (setting [10]) it was 98.2%. Also, the Her2 level in assay [2] was 101% (inactive). The differential viability (reversal) in assay [6] (H69AR cells + 2 uM doxorubicin) is 2.9% (inactive). The inhibition in assay [7] was -2.86% (inactive); in assay [8], -3.65% (inactive).

Values taken from PubChem BioAssay.
